Results pooled from the literature.
Lines come from different studies, so protocols differ.
Target: Ephrin type-A receptor 1 (EPHA1, Homo sapiens, UniProt P21709)
Sequence (P21709 26-976, as in one of the studies): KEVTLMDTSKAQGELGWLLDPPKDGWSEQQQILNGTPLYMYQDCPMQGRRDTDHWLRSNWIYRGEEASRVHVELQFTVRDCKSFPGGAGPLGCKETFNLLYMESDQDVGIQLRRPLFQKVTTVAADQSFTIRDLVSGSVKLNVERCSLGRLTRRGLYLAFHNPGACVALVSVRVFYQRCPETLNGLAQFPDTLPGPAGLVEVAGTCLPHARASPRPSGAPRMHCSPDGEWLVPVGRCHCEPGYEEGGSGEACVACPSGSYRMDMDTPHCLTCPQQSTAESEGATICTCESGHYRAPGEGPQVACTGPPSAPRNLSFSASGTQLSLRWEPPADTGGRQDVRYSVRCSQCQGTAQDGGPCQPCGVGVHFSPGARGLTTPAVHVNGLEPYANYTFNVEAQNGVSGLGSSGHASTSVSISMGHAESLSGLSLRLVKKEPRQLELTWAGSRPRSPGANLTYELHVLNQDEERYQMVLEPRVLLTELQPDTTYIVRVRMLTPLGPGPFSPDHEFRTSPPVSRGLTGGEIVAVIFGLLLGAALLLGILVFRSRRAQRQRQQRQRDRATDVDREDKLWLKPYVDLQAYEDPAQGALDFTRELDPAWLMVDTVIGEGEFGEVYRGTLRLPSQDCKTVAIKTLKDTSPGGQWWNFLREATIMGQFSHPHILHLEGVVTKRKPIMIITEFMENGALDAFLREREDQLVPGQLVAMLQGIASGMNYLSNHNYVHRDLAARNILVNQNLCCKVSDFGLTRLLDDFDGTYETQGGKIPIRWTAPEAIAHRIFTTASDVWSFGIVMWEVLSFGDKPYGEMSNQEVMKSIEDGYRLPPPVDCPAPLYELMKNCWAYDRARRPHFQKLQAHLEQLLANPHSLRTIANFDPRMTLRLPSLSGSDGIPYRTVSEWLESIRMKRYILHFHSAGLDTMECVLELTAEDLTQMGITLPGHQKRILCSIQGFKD

Structure (SMILES) | assay | conditions | endpoint | value
CN1CCN(C(=O)c2ccc(NC(=O)Nc3ccc(N(C)c4ccnc(Nc5ccc(CS(C)(=O)=O)cc5)n4)cc3)cc2)CC1 | binding, competition with immobilised ligand | 1 µM | remaining binding | 56%
C1=C/COCc2cc(ccc2OCCN2CCCC2)Nc2nccc(n2)-c2cccc(c2)COC/1 | binding | 0.1 µM | remaining binding | 93%
CC(C)S(=O)(=O)c1ccc2nccc(Nc3ccc4sc(C5CCCC5)nc4c3)c2c1 | enzyme activity, inhibitor | 1 µM | activity vs control | 100%
COc1ccc2oc(-c3ccc4nc(N)oc4c3)c/c(=N\c3ccccc3NC(=O)CCN)c2c1 | binding | 1 µM | remaining binding | 101%
C=CC(=O)N1CCC([C@@H]2CCNc3c(C(N)=O)c(-c4ccc(Oc5ccccc5)cc4)nn32)CC1 | cell-free assay | 1 µM | inhibition | 25%
Cc1ccc(NC(=O)c2ccnc(C(F)(F)F)c2)cc1-c1cc(OCCO)nc(N2CCOCC2)c1 | binding, competition with immobilised ligand | 1 µM | remaining binding | 83%
CCCCC(=O)Nc1ccc(-c2ccc3ncn(CCC)c(=O)c3c2)cn1 | binding, competition with immobilised ligand | 0.5 µM | remaining binding | 80%
CC#CC(=O)N1CCC[C@H]1c1nc(-c2ccc(C(=O)Nc3ccccn3)cc2)c2c(N)nccn12 | enzyme activity, inhibitor | 1 µM | inhibition | 25%
